Broadly, the inhibition is the change of the read-out against control, counted positive when it falls.

Here are results for three molecules from ChEMBL document CHEMBL5653631, “A Potent and Selective ULK1 Inhibitor Suppresses Autophagy and Sensitizes Cancer Cells to Nutrient Stress” (iScience, 2018).

SMILES strings stand for the structures.

For assay [1], the target named is T1, Serine/threonine-protein kinase D3 (Homo sapiens) (UniProt O94806).
T1 sequence (whole entry): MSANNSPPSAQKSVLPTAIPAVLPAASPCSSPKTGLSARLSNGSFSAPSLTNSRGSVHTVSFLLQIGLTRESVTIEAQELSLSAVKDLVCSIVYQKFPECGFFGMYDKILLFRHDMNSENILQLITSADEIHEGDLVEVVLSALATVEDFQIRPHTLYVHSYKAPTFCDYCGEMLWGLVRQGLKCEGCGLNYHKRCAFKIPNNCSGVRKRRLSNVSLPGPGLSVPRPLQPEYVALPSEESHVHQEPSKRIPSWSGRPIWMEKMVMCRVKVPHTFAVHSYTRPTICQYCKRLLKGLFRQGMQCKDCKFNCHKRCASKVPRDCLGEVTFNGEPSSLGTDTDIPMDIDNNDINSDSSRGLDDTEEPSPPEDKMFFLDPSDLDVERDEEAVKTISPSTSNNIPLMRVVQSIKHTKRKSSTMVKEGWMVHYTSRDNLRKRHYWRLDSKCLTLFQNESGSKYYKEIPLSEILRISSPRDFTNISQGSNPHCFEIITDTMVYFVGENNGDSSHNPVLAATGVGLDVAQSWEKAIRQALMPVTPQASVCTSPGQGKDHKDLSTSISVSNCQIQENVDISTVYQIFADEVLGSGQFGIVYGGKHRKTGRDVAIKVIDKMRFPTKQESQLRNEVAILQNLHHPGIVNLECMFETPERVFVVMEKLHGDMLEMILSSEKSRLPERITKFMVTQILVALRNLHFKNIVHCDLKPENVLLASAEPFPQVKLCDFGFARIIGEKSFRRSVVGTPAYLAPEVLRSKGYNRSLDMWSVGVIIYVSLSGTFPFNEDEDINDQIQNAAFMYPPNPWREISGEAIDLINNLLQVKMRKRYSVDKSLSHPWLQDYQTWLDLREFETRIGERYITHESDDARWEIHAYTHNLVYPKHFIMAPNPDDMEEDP
Put plainly: Inhibition of human recombinant PKD3 at 40 nM in presence of ATP by radiometric assay relative to control.

Assay [2] deals with T2, Aurora kinase C (Homo sapiens) (UniProt Q9UQB9).
T2 sequence (whole entry): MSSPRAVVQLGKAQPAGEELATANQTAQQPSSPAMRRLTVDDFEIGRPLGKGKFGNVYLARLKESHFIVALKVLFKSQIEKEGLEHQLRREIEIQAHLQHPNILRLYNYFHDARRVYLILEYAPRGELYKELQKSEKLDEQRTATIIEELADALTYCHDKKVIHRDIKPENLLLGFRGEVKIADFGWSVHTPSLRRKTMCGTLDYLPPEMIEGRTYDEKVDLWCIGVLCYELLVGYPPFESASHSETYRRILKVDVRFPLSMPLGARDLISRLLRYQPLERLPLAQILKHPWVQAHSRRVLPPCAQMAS
Put plainly: Inhibition of human recombinant AurC at 40 nM related to control ULK1. The method in brief: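 Radiometric activity assays in a panel of 327 human recombinant kinases, each run in duplicate at one inhibitor concentration. Activity remaining is expressed as percent of vehicle control, and percent inhibition is calculated as 100% minus percent activity remaining.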

The target of assay [3] is Protein kinase C delta type (Homo sapiens) (UniProt Q05655). Nature of the assay: Inhibition of human recombinant PKCd at 40 nM in presence of ATP by radiometric assay relative to control.
Sequence of Protein kinase C delta type (Homo sapiens) (Q05655 whole entry, looked up): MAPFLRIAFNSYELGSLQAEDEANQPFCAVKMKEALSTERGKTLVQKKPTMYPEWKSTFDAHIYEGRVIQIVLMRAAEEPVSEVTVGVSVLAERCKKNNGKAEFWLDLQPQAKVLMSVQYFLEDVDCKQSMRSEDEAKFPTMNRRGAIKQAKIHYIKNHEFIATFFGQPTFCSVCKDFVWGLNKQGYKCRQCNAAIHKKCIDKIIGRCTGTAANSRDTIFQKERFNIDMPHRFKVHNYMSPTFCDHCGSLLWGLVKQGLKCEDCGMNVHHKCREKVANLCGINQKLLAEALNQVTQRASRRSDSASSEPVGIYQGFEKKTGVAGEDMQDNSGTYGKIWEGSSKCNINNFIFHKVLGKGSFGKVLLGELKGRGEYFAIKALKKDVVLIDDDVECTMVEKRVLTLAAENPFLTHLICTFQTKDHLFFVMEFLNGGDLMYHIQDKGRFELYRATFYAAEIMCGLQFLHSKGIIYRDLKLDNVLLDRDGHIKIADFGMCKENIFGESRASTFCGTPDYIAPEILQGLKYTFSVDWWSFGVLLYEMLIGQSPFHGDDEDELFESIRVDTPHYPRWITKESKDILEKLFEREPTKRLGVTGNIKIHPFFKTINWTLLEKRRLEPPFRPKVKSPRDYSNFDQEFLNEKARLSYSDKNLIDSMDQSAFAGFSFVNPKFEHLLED
In assay [4] the target is Vascular endothelial growth factor receptor 3 (Homo sapiens) (UniProt P35916). Nature of the assay: Inhibition of human recombinant FLT4 at 40 nM related to control ULK1.
Sequence of Vascular endothelial growth factor receptor 3 (Homo sapiens) (P35916 whole entry): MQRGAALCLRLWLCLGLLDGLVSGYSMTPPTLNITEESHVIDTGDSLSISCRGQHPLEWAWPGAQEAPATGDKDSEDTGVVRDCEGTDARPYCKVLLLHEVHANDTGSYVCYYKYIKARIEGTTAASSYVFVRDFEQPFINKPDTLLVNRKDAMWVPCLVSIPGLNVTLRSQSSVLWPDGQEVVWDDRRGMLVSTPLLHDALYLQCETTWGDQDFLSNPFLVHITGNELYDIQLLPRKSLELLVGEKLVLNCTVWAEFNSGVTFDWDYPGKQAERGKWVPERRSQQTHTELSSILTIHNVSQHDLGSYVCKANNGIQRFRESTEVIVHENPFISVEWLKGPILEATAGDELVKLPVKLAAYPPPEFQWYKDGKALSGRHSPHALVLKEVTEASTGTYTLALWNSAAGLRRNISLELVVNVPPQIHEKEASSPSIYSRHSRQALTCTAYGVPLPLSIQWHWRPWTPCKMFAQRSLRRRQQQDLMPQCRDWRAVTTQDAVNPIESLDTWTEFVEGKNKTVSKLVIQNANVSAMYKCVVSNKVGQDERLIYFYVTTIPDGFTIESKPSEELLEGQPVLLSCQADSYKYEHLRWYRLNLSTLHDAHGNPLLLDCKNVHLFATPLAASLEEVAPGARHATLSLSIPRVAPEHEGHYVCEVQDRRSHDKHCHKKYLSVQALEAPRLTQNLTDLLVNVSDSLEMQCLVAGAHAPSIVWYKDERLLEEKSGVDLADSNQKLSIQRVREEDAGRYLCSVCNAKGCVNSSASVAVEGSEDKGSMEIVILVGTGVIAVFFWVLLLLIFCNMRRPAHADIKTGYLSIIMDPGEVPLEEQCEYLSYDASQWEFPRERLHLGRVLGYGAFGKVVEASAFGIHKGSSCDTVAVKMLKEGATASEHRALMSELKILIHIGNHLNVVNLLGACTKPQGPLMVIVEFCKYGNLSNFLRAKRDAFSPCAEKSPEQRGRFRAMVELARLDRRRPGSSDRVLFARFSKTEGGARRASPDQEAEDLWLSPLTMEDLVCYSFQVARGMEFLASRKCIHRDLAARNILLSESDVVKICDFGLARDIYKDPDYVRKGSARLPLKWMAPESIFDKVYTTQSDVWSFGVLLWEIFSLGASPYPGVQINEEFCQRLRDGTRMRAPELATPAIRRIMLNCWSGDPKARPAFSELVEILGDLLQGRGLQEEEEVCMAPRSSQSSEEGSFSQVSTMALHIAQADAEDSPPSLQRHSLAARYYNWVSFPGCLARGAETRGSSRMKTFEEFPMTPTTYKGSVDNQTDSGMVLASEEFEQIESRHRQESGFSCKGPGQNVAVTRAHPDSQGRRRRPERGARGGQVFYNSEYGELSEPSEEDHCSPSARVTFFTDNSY
Assay [5] has as its target Serine/threonine-protein kinase Nek6 (Homo sapiens) (UniProt Q9HC98). Nature of the assay: Inhibition of human recombinant NEK6 at 500 nM related to control ULK1.
For assay [6], the target named is T3, Tyrosine-protein kinase ITK/TSK (Homo sapiens) (UniProt Q08881).
T3 sequence (whole entry): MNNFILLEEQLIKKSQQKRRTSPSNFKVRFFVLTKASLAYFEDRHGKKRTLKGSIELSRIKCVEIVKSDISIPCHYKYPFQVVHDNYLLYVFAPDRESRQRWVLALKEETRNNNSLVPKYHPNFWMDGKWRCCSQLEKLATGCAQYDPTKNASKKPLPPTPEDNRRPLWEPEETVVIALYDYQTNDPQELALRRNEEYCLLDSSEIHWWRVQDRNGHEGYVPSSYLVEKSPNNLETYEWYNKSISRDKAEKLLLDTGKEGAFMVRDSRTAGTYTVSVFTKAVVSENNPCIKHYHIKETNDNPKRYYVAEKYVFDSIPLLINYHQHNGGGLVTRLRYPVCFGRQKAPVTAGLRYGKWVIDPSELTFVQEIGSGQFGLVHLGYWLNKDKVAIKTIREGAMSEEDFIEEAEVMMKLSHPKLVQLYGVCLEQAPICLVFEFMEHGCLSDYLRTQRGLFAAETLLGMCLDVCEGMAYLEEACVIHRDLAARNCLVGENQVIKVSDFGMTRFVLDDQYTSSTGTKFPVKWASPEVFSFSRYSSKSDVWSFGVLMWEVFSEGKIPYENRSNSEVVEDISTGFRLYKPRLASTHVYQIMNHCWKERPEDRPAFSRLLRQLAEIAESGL
Nature of the assay: Inhibition of human recombinant ITK at 15 nM in presence of ATP by radiometric assay relative to control.

Assay [7] has as its target SRSF protein kinase 3 (Homo sapiens) (UniProt Q9UPE1). Nature of the assay: Inhibition of human recombinant MSSK1 at 15 nM related to control ULK1.

Sequence of SRSF protein kinase 3 (Homo sapiens) (Q9UPE1 whole entry): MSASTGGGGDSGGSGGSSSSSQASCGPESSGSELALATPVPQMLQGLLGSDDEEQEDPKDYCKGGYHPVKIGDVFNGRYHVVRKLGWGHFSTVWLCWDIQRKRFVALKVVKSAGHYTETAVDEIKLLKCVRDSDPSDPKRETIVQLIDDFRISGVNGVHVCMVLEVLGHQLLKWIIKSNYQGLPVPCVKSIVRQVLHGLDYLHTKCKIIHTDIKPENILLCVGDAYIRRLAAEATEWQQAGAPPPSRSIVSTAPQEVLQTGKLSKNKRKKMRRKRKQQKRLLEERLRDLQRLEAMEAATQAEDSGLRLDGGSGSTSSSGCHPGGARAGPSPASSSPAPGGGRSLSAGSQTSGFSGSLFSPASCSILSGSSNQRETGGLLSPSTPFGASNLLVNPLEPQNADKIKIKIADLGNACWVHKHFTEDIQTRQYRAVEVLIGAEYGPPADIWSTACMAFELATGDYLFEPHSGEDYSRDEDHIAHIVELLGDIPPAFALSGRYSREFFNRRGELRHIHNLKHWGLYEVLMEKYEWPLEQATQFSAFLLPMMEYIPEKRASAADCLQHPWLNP
Sequence of Serine/threonine-protein kinase Nek6 (Homo sapiens) (Q9HC98 whole entry): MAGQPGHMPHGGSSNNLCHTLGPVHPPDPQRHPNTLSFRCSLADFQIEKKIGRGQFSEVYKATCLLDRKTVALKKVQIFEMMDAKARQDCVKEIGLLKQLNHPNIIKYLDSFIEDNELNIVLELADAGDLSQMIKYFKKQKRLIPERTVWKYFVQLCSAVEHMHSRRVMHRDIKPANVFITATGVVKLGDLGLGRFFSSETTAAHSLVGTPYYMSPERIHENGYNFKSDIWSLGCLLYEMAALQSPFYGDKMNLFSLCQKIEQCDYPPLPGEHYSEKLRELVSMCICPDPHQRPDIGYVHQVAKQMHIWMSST

Regarding `O=C(N[C@@H](C1CC1)C(F)(F)F)c1cc(-c2cnn3cc(-c4ccc(F)cc4)cnc23)cs1`, the values for the inhibition in assay [1] and in assay [3] were 7% and 3%, respectively. Also, the fold change (FC) in assay [2] amounted to 0; in assay [4] it was 0.26.
In the case of `CNC(=O)c1ccccc1Oc1nc(Nc2cc(OC)c(OC)c(OC)c2)ncc1Br`, in assay [5], the fold change (FC) amounted to 0.
Consider `CC(C)[C@H](NC(=O)c1cc(-c2cnn3cc(-c4ccc(OCCN5CCCCC5)cc4)cnc23)cs1)C(F)(F)F`, for which, in assay [6], the inhibition turned out to be 4%. In assay [7], the fold change (FC) was determined as 0.
